Calls of active or inactive are those of the source. Numbered stars: 1 amine (or outer) side, 2 acyl side, 3 side chain; on linkers, the order of the positions; unused ones are H or OH. Square brackets hold non-standard residues; d marks the D form. Peptide text beside a SMILES is read from it. X1 = O=C1[C@@H](N[*:1])Cc2ccccc2CN1CCC(=O)[*:2]; Dmt = Cc1cc(O)cc(C)c1C[C@H](N)C(=O)O
How the values were obtained:
Mus musculus [1] = assay: Antiallodynic activity in albino Swiss CD1 IGS mouse model of chronic constriction injury-induced neuropathic pain assessed as increase in mechanical threshold for paw withdrawal at 0.0005 nmol, it administered on day 7 to 16 after CCI surgery measured 180 mins post dose by Von Frey test; type: functional, organism-based
How it was run: (§1)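 Male CD-1 mice (30–35 g). CCI: sciatic constriction injury, tested on days 7–16 after surgery. STZ diabetes: single ip streptozocin 200 mg/kg; mice with glucose >300 mg/dL included, tested on day 10. Drug in water for injection, given it (5 µL, L5–L6 lumbar puncture) to conscious mice. von Frey (cutoff 6 g) or cold plate (2 °C, 30 s cutoff, paw lift) at 30, 90, 180 min; 6–8 mice/group.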

Mus musculus [2] = assay: Antinociceptive activity in C57BL6 mouse model of acute pain assessed as increase in withdrawal latency from radiant heat source at 61 to 196 nmol/kg, po measured after 5 to 120 mins by tail flick assay relative to control; type: functional
How it was run: (§2)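 Male C57BL6 mice (20–25 g); compound or saline given iv into tail vein (po also tested). Radiant heat on ventral tail, latency to withdrawal/shaking recorded at baseline and 5, 15, 30, 60, 120 min (later points also reported); normalized as %MPE; 8–10 mice per group.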

Rattus norvegicus [3] = assay: Reduction in expiratory time in Sprague-Dawley rat at 6 nmol/kg, iv after 5 to 120 mins by plethysmography method; type: organism-based; settings: in vivo
How it was run: (§3)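 Male Sprague–Dawley rats (250–350 g) with implanted catheter and intraperitoneal temperature transmitter, dosed iv at T0; 0.9% NaCl as control; N = 6/group. Whole-body barometric plethysmography, ~60 s records at −30, −15, −5, 5–120 min.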

Rattus norvegicus [4] = assay: Reduction in tidal volume in Sprague-Dawley rat at 6 nmol/kg, iv after 5 to 120 mins by plethysmography method; type: organism-based; settings: in vivo; how it was run: as §3
Mus musculus [5] = assay: Antiallodynic activity in albino Swiss CD1 IGS mouse model of streptozocin-induced type1 diabetic neuropathic pain assessed as increase in mechanical threshold for paw withdrawal at 0.005 nmol, it administered on day 10 after STZ injection measured at 180 mins post dose by Von Frey test; type: functional, organism-based; how it was run: as §1
Mus musculus [6] = assay: Antinociceptive activity in C57BL6 mouse model of acute pain assessed as increase in withdrawal latency from radiant heat source at 31 to 61 nmol/kg, iv measured after 180 to 240 mins by tail flick assay relative to control; type: functional; how it was run: as §2
Rattus norvegicus [7] = assay: Induction of respiratory depression in Sprague-Dawley rat at 6 nmol/kg, iv after 5 to 120 mins by plethysmography method; type: organism-based; settings: in vivo; how it was run: as §3
Mus musculus [8] = assay: Antiallodynic activity in albino Swiss CD1 IGS mouse model of streptozocin-induced type1 diabetic neuropathic pain assessed as increase in mechanical threshold for paw withdrawal at 0.005 nmol, it administered on day 10 after STZ injection measured at 30 mins post dose by Von Frey test; type: functional, organism-based; how it was run: as §1
Mus musculus [9] = assay: Antihyperalgesic activity in albino Swiss CD1 IGS mouse model of streptozocin-induced type1 diabetic neuropathic pain assessed as increase in paw withdrawal latency at 0.005 nmol, it administered on day 10 after STZ injection measured at 180 mins post dose by […]; type: functional, organism-based; how it was run: as §1
Mus musculus [10] = assay: Neurotoxicity in intrathecally dosed albino Swiss CD1 IGS mouse assessed as motor impairment measured after 15 to 120 mins post dose by rotarod test; type: toxicity, organism-based; settings: in vivo, icv_or_intrathecal
How it was run: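 Intrathecal dosing (water for injection, 5 µL) to male CD-1 mice. After three training sessions, mice placed on accelerating rod (2 to 40 rpm over 300 s cutoff); tested 15 and 120 min after injection.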

[11] = Passive permeability of compound at 500 uM after 4 hrs by BBB-PAMPA; type: ADME; settings: read-out: permeability
How it was run: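 BBB-PAMPA with porcine brain polar lipids; compound at 500 µM in donor compartment in system solution containing 20% 1-propanol; 4 h at room temperature in humidified box, 25 µm unstirred water layer. Quantified by RP-HPLC, identity by MALDI-TOF; effective permeability and % transport calculated.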

Mus musculus [12] = assay: Antihyperalgesic activity in albino Swiss CD1 IGS mouse model of chronic constriction injury-induced neuropathic pain assessed as increase in paw withdrawal latency at 0.0005 nmol, it administered on day 7 to 16 after CCI surgery measured 180 mins post dose by cold plate test; type: functional, organism-based; how it was run: as §1

For `CC[C@H](C)[C@H](NC(=O)[C@H](CCCNC(=N)N)NC(=O)[C@H](Cc1ccc(O)cc1)NC(=O)[C@H](Cc1ccc(O)cc1)NC(=O)[C@H](CCCNC(=N)N)NC(=O)CCN1Cc2ccccc2C[C@H](NC(=O)[C@@H](CCCNC(=N)N)NC(=O)[C@@H](N)Cc2c(C)cc(O)cc2C)C1=O)C(=O)N[C@@H](CCCCN)C(N)=O` (H-[Dmt][dR][X1]RYYRIK-NH2), the Activity (Mus musculus [1]) was “Active”, the MPE (Mus musculus [2]) was under 5% and the Activity (Rattus norvegicus [3]) was “Non-toxic”. For the same compound, the Activity (Rattus norvegicus [4]) was “Non-toxic”, the Activity (Mus musculus [5]) was “inactive” and the MPE (Mus musculus [6]) was 100%. For the same compound, the Activity (Rattus norvegicus [7]) was “Non-toxic”, the Activity (Mus musculus [8]) was “Active” and the Activity (Mus musculus [9]) was “Active”. The Activity (Mus musculus [10]) was “Non-toxic”, the Papp at 4 h, 500 µM [11] was 0.11 ×10⁻⁶ cm/s and the Activity (Mus musculus [12]) was “Active”.

Reference: ChEMBL document CHEMBL3808291, “Bifunctional Peptide-Based Opioid Agonist-Nociceptin Antagonist Ligands for Dual Treatment of Acute and Neuropathic Pain” (J Med Chem, 2016)
